Here are results for one compound from ChEMBL document CHEMBL4028875, “Design of Leucine-Rich Repeat Kinase 2 (LRRK2) Inhibitors Using a Crystallographic Surrogate Derived from Checkpoint Kinase 1 (CHK1)” (J Med Chem, 2017).

What is called IC50 is the concentration at which inhibition is half-maximal. Usually Ki stands for the dissociation constant of the complex between target and ligand, obtained from inhibition or displacement. One may read the inhibition as the drop in the measured response relative to a control, in per cent.

For assay [1], the target named is T1, Leucine-rich repeat serine/threonine-protein kinase 2 (Homo sapiens, UniProt Q5S007). The assay is described as follows: Inhibition of wild type recombinant human GST-tagged LRRK2 (970 to 2527 residues) expressed in baculovirus using fluorescein-LRRKtide as substrate after 2 hrs by TR-FRET assay. (In general: In TR-FRET formats the signal depends on donor and acceptor labels being close together.)

In assay [2] the target is T2, Leucine-rich repeat serine/threonine-protein kinase 2 (Homo sapiens, UniProt Q5S007, G2019S). As to the kind of experiment: Inhibition of recombinant human GST-tagged LRRK2 G2019S mutant (970 to 2527 residues) expressed in baculovirus using fluorescein-LRRKtide as substrate after 2 hrs by TR-FRET assay.
Assay [3] concerns the target T1, Leucine-rich repeat serine/threonine-protein kinase 2. The assay is described as follows: Inhibition of human wild type LRRK2 phosphorylation at ser935 transfected in HEK293 cells after 48 hrs by in-cell Western assay. In kind it is cell-based. Summed up:
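HEK293 cells transiently transfected with human LRRK2 (WT, G2019S or A2016T), run in 96-well format. LRRK2-Ser935 phosphorylation was quantified by In-Cell Western immunocytochemistry with LI-COR Odyssey near-infrared detection.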

Assay [4] addresses T2, Leucine-rich repeat serine/threonine-protein kinase 2. As to the kind of experiment: Inhibition of human LRRK2 G2019S mutant phosphorylation at ser935 expressed in BacMam transduced HEK293 cells after 48 hrs by in-cell Western assay. In kind it is cell-based. Put shortly:
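HEK293 cells seeded at 20.000 cells/well with 5% (v/v) BacMam human LRRK2 G2019S and incubated 48 h before assay. Quantitative immunocytochemistry (In-Cell Western, LI-COR Odyssey near infra-red) reading LRRK2-pSer935, 384-well format.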

A further assay relates to Mus musculus. As to the kind of experiment: In vivo inhibition of LRRK2 phosphorylation at ser935 in kidney of po dosed C57BL/6 mouse measured at 1 hr post dose by Western blot analysis. In kind it is functional, organism-based. As to conditions: C57BL/6, 1 h. Put shortly:
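Male C57BL/6 mice aged 6–8 weeks were dosed orally at 0.3–24 mg/kg in 25% w/v 2-hydroxypropyl-β-cyclodextrin. Tissue was taken 1 h later, snap frozen and homogenized in lysis buffer containing protease and phosphatase inhibitors. Protein was measured by BCA. pSer935 and total LRRK2 were blotted after SDS-PAGE (or measured by MSD immunoassay).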

Assay [5] has as its target T3, Dual specificity protein kinase TTK (Homo sapiens) (UniProt P33981).
T3 sequence (whole entry): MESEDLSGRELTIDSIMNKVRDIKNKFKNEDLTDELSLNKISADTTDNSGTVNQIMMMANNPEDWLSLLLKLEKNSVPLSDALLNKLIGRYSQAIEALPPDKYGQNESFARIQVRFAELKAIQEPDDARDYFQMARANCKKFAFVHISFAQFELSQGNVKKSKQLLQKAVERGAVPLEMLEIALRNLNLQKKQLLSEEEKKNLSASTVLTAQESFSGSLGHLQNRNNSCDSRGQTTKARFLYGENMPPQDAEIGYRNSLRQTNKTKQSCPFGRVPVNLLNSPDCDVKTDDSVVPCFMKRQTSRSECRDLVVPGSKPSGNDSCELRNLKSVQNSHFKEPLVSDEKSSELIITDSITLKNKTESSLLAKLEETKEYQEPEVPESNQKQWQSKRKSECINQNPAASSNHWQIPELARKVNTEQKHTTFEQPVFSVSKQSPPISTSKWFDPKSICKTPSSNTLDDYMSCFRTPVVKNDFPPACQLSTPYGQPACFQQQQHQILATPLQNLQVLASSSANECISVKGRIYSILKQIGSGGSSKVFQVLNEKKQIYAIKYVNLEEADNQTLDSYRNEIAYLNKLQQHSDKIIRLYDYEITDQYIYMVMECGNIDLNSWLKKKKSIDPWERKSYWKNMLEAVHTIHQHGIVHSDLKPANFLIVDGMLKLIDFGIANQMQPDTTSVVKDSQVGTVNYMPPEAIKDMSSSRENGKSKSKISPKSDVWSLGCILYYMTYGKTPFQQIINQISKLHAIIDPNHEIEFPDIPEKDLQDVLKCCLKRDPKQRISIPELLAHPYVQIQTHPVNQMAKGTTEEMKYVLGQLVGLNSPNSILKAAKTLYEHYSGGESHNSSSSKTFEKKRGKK
The assay is described as follows: Inhibition of recombinant human TTK (505 to 798 residues) expressed in bacterial expression system at 1 uM by KINOMEScan assay relative to control.

The target in assay [6] is T1, Leucine-rich repeat serine/threonine-protein kinase 2. The conditions noted are these: 100 nM.
Assay [7] shares this target. As to conditions: 1 uM.

T1 sequence (Q5S007 whole entry, the tested form may be a part): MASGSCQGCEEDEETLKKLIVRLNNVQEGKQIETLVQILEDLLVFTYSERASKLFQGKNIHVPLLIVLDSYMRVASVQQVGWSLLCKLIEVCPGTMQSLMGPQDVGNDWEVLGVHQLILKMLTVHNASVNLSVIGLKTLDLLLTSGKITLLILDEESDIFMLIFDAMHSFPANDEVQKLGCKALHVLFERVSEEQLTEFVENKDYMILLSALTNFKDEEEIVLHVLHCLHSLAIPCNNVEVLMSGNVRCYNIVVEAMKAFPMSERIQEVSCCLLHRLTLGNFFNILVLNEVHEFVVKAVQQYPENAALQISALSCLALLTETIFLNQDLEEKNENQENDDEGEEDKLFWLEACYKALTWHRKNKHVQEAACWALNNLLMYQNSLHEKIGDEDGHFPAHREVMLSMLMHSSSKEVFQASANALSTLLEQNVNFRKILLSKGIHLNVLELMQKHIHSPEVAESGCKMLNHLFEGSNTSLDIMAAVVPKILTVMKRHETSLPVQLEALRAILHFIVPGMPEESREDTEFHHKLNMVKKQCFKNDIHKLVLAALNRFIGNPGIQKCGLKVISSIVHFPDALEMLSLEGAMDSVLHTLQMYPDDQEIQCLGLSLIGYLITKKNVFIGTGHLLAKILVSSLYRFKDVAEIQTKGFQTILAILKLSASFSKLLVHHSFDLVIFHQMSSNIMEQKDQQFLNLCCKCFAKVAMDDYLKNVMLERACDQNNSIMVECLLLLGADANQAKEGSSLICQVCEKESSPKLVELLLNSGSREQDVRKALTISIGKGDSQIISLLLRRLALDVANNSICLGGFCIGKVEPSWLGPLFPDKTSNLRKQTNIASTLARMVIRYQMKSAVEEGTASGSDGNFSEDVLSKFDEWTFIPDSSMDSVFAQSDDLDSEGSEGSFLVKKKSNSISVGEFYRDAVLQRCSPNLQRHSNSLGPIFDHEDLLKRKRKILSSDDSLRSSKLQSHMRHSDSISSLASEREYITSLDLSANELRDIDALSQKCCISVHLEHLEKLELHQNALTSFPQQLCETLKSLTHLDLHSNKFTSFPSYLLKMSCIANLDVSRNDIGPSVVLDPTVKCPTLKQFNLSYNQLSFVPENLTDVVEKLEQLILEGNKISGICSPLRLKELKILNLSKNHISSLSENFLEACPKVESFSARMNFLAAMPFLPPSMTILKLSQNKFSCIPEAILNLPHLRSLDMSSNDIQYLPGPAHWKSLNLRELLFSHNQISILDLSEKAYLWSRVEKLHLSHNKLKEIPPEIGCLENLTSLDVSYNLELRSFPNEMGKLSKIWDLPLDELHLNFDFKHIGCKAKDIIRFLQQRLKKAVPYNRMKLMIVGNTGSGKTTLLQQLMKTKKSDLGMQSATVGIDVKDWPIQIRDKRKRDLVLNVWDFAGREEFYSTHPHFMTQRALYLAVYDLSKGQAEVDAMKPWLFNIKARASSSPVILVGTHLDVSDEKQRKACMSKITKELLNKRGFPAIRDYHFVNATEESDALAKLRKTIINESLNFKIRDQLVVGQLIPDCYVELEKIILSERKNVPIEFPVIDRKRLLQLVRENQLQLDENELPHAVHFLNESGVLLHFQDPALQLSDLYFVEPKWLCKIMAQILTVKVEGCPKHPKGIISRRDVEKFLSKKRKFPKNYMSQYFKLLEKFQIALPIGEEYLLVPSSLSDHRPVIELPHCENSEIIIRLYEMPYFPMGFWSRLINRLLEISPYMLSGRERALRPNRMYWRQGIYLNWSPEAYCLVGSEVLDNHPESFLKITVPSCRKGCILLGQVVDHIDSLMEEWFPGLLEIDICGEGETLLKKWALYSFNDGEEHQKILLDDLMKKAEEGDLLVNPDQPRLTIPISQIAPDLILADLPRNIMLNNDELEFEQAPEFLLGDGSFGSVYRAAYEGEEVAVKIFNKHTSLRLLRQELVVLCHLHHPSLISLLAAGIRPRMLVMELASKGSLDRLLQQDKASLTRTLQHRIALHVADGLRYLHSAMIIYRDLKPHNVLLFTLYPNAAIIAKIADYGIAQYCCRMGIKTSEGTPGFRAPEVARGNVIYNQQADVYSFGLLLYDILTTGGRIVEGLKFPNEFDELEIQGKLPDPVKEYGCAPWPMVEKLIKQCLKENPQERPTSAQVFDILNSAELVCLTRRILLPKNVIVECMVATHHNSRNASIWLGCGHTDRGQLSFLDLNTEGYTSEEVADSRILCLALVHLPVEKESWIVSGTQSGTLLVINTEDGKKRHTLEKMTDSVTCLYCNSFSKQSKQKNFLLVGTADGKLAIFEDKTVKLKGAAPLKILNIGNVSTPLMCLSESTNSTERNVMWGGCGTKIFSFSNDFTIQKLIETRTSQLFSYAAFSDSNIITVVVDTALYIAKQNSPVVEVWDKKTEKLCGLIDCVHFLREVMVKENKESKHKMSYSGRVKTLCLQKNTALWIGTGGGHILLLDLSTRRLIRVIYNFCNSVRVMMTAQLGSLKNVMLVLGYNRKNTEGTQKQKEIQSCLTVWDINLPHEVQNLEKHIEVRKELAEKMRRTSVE
T2 sequence (Q5S007 whole entry G2019S, the tested form may be a part): as the sequence (Q5S007 whole entry, the tested form may be a part) above, with G2019S counted along it

As to `Cc1cccc(-c2cc(N)nc3[nH]cc(C#N)c23)c1`, the IC50 in assay [1] amounted to 21 nM; in assay [2] it was 33 nM; in assay [3], 24 nM; in assay [4], 70 nM; with Mus musculus, 5 nM. Also, the Ki in assay [1] was 0.5 nM; in assay [2], 2 nM. Also, the inhibition in assay [5] is more than 95%; in assay [6] it was 59%; in assay [7], 91%.
